According to ChEMBL document CHEMBL2034819, “β-Lapachone analogs with enhanced antiproliferative activity” (Eur J Med Chem, 2012):
Activity calls are given as the source filed them. No cut-off for these calls is given here.

Experiments:
HeLa [1] = assay: Growth inhibition of human HeLa cells by SRB assay; format: functional
Summary of the method: (§1)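 Cells kept in RPMI 1640 with 5% heat-inactivated FCS and 2 mM L-glutamine. Plated at 10 000 (HBL-100, SW1573), 15 000 (HeLa) or 20 000 (WiDr) cells/well. Drug added on day 1, in triplicate, over 1–100 µM with 0.25% DMSO final. Exposure 48 h. Cells TCA-fixed 60 min at 4 °C, then SRB-stained, OD 492 nm, background-corrected. GI50 reported.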

HBL-100 [2] = assay: Growth inhibition of human HBL100 cells by SRB assay; format: functional; summary of the method: as §1
SW1573 [3] = assay: Growth inhibition of human SW1573 cells by SRB assay; format: functional; summary of the method: as §1
WiDr [4] = assay: Growth inhibition of human WiDr cells by SRB assay; format: functional; summary of the method: as §1
HBL-100 [5] = assay: Cell cycle arrest in human HBL100 cells assessed as accumulation at G2/M phase after 24 hrs by flow cytometric analysis; format: functional, cell-based
Summary of the method: (§2)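 Cells seeded at 2.5–5 × 10^5 per well and treated after 24 h at two concentrations per agent for a further 24 h. Harvested, then fixed in ice-cold 70% EtOH overnight. Treated with DNase-free RNase at 37 °C for 30 min and stained with PI. DNA content read by flow cytometry on 20 000 cells/sample. G0/G1, S and G2/M fractions gated.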

HeLa [6] = assay: Cell cycle arrest in human HeLa cells assessed as accumulation at S phase after 24 hrs by flow cytometric analysis; format: functional, cell-based; summary of the method: as §2
SW1573 [7] = assay: Cell cycle arrest in human SW1573 cells assessed as accumulation at S phase after 24 hrs by flow cytometric analysis; format: functional, cell-based; summary of the method: as §2
WiDr [8] = assay: Cell cycle arrest in human WiDr cells assessed as accumulation at G2/M phase after 24 hrs by flow cytometric analysis; format: functional, cell-based; summary of the method: as §2
[9] = biological target: DNA topoisomerase 2-alpha (Homo sapiens) (UniProt P11388); assay: Inhibition of human topoisomerase 2alpha-mediated kDNA decatenation
DNA topoisomerase 2-alpha (Homo sapiens), sequence (P11388 whole entry): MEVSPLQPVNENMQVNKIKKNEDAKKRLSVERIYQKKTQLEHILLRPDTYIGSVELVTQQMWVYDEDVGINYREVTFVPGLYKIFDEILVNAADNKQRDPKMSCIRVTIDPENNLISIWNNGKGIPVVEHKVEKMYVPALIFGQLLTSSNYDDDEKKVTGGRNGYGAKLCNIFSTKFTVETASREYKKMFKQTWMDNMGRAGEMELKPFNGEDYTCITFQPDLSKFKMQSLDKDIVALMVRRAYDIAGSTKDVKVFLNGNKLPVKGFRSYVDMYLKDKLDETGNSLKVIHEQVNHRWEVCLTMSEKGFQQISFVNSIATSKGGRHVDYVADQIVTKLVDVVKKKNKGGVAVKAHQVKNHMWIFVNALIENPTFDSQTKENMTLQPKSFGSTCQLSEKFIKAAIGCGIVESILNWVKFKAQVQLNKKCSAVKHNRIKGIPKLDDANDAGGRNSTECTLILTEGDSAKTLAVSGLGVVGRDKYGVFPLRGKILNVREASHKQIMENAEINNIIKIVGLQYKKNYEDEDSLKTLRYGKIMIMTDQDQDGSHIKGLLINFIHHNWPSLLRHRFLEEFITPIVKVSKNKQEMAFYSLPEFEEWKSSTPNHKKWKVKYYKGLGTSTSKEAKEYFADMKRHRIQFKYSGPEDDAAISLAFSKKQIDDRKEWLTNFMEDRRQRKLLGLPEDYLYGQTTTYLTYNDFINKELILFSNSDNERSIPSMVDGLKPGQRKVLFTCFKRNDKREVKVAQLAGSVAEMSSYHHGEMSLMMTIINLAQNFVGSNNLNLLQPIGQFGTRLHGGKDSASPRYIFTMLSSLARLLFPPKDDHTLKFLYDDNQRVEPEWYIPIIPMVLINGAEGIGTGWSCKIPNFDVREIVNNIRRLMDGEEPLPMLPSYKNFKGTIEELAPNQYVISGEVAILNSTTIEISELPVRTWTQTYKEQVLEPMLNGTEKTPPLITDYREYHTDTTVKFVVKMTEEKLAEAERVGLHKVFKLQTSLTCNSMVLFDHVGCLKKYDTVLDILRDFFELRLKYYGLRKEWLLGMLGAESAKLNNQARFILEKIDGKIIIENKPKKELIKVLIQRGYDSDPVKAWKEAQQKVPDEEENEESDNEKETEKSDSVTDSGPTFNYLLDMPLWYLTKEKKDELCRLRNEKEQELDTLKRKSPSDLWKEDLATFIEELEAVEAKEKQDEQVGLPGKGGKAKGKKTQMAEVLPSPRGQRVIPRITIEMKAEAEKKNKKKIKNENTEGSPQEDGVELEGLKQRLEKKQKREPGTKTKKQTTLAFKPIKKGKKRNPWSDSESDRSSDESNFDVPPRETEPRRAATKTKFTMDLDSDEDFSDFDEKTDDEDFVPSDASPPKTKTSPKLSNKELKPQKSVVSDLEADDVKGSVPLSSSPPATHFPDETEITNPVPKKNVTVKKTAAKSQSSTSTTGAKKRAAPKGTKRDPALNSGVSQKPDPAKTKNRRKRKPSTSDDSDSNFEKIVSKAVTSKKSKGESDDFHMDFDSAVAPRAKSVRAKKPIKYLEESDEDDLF

WiDr [10] = assay: Cell cycle arrest in human WiDr cells assessed as accumulation at S phase after 24 hrs by flow cytometric analysis; format: functional, cell-based; summary of the method: as §2
SW1573 [11] = assay: Cell cycle arrest in human SW1573 cells assessed as accumulation at G2/M phase after 24 hrs by flow cytometric analysis; format: functional, cell-based; summary of the method: as §2
HBL-100 [12] = assay: Cell cycle arrest in human HBL100 cells assessed as accumulation at S phase after 24 hrs by flow cytometric analysis; format: functional, cell-based; summary of the method: as §2
HeLa [13] = assay: Cell cycle arrest in human HeLa cells assessed as accumulation at G2/M phase after 24 hrs by flow cytometric analysis; format: functional, cell-based; summary of the method: as §2
HeLa [14] = assay: Decrease in cyclin E expression in human HeLa cells at 3 uM after 24 hrs by immunoblot analysis; format: functional, cell-based
Summary of the method: (§3)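 HeLa cells exposed to 3 µM for several time intervals. Lysed in Tris pH 8.0/NP-40 buffer with protease and phosphatase inhibitors, and debris pelleted. Proteins resolved by SDS-PAGE and blotted to PVDF. Probed for PARP-1, procaspase 3, cyclin A, cyclin E, MRE11, p-Chk2 and γ-H2AX, with α-tubulin as loading control. HRP secondaries with luminol/p-iodophenol detection.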

[15] = Cytotoxicity against mouse erythrocytes assessed as lytic effect; format: cell-based; conditions: erythrocyte
HeLa [16] = assay: Induction of DNA damage in human HeLa cells assessed as increase in chk2 phosphorylation at 3 uM after 24 hrs by immunoblot analysis; format: functional, cell-based; summary of the method: as §3
HeLa [17] = assay: Induction of apoptosis in human HeLa cells assessed as PARP cleavage at 3 uM after 24 hrs by immunoblot analysis; format: functional, cell-based; summary of the method: as §3
HeLa [18] = assay: Induction of DNA damage in human HeLa cells assessed as increase in gamma-H2AX phosphorylation at 3 uM after 24 hrs by immunoblot analysis; format: functional, cell-based; summary of the method: as §3
HeLa [19] = assay: Increase in cyclin A expression in human HeLa cells at 3 uM after 24 hrs by immunoblot analysis; format: functional, cell-based; summary of the method: as §3
HeLa [20] = assay: Increase in MRE11A expression in human HeLa cells at 3 uM after 24 hrs by immunoblot analysis; format: functional, cell-based; summary of the method: as §3
HeLa [21] = assay: Induction of apoptosis in human HeLa cells assessed as caspase 3 cleavage at 3 uM after 24 hrs by immunoblot analysis; format: functional, cell-based; summary of the method: as §3
HeLa [22] = assay: Induction of intracellular reactive oxygen species production in human HeLa cells at 3 uM after 3 hrs DCFH-DA staining-based flow cytometric analysis relative to control; format: functional
Summary of the method: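 HeLa cells seeded at 3 × 10^5 per well and treated 24 h later at 3 µM for 3 h. Co-incubated with 5 µM DCFH-DA for 1 h at 37 °C. DCF fluorescence read by flow cytometry on 10 000 cells/sample and compared with untreated cells. H2O2 (500 µM) served as positive control.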

Row | Structure (SMILES) | GI50 (HeLa [1]) [nM] | GI50 (SW1573 [3]) [nM] | GI50 (HBL-100 [2]) [nM] | GI50 (WiDr [4]) [µM] | other results
1 | COc1ccc2c(c1)C(=O)C1=C(CCC(C)(C)O1)C2=O | 40000 | 27000 | 28000 | 82 | 
2 | COc1cccc2c1C(=O)C(=O)C1=C2OC(C)(C)CC1 | 5100 | 1400 | 2700 | 86 | 
3 | COc1cccc2c1C(=O)C1=C(OC(C)(C)CC1)C2=O | > 100000 | > 100000 | 28000 | > 100 | 
4 | COc1cccc2c1C1=C(CCC(C)(C)O1)C(=O)C2=O | 1800 | 460 | 690 | 2.1 | 
5 | COc1ccc2c(c1)C(=O)C(=O)C1=C2OC(C)(C)CC1 | 1700 | 450 | 410 | 27 | 
6 | CC1(C)CCC2=C(O1)c1c(O)cccc1C(=O)C2=O | 1100 | 360 | 620 | 1.9 | Activity (HBL-100 [5]): Dose-dependent effect; Activity (HeLa [6]): Dose-dependent effect; Activity (SW1573 [7]): Dose-dependent effect; Activity (WiDr [8]): Dose-dependent effect; inhibition [9]: inactive; Activity (WiDr [10]): Dose-dependent effect; Activity (SW1573 [11]): Dose-dependent effect; Activity (HBL-100 [12]): Dose-dependent effect; Activity (HeLa [13]): Dose-dependent effect
7 | CC1(C)CCC2=C(O1)c1ccccc1C(=O)C2=O [LAPACHONE] | 1000 | 840 | 380 |  | Activity (HBL-100 [5]): Dose-dependent effect; Activity (HeLa [6]): Dose-dependent effect; Activity (SW1573 [7]): Dose-dependent effect; Activity (WiDr [8]): Dose-dependent effect; inhibition [9]: inactive; Activity (WiDr [10]): Dose-dependent effect; Activity (SW1573 [11]): Dose-dependent effect; Activity (HBL-100 [12]): Dose-dependent effect; Activity (HeLa [13]): Dose-dependent effect

Further compounds by falling GI50 (HeLa [1]), results first:

Row | GI50 (HeLa [1]) [nM] | GI50 (SW1573 [3]) [nM] | Structure (SMILES) | GI50 (HBL-100 [2]) [nM] | GI50 (WiDr [4]) [µM] | other results
8 | 30000 | 26000 | COc1cccc2c1C(=O)C(CC=C(C)C)=C(O)C2=O | 22000 | > 100 | 
9 | 18000 | 17000 | COc1ccc2c(c1)C(=O)C(O)=C(CC=C(C)C)C2=O | 19000 | 68 | 
10 | 2500 | 2300 | CC1(C)CCC2=C(O1)c1ccc(O)cc1C(=O)C2=O | 2300 | 21 | 
11 | 1800 | 19000 | CC1(C)CCC2=C(O1)C(=O)c1c(O)cccc1C2=O | 3400 | 14 | 
12 | 1600 | 230 | CC1(C)CCC2=C(O1)c1cccc(OC(=O)C(C)(C)C)c1C(=O)C2=O | 180 | 2.1 | 
13 | 210 | 29 | CC1(C)CCC2=C(O1)c1cccc(O)c1C(=O)C2=O | 36 | 2 | Activity (HeLa [14]): Active; Activity [15]: Non-toxic; Activity (HeLa [16]): Active; Activity (HeLa [17]): inactive; Activity (HeLa [18]): Active; Activity (HBL-100 [5]): Dose-dependent effect; Activity (HeLa [6]): Dose-dependent effect; Activity (SW1573 [7]): Dose-dependent effect; Activity (HeLa [19]): Active; Activity (WiDr [8]): Dose-dependent effect; Activity (HeLa [20]): Active; inhibition [9]: inactive; Activity (WiDr [10]): Dose-dependent effect; Activity (HeLa [21]): inactive; Activity (SW1573 [11]): Dose-dependent effect; fold change (FC) (HeLa [22]): 6; Activity (HBL-100 [12]): Dose-dependent effect; Activity (HeLa [13]): Dose-dependent effect
